Reference: ChEMBL document CHEMBL5244266, “Nitrogen-containing naringenin derivatives for reversing multidrug resistance in cancer” (Bioorg Med Chem, 2020)

Experiments:
[1] = tested on: L5178Y; test: Cytotoxicity against parental mouse L5178Y cells assessed as inhibition of cell growth incubated for 24 hrs by MTT assay; type: functional, cell-based
In short: (§1)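 L5178Y parental and human ABCB1 retrovirus-transfected lines were grown in McCoy's 5A with 10% heat-inactivated horse serum, and the MDR line was kept under colchicine 60 ng/mL. Cells were seeded at 1×10^4/well and given 2-fold dilutions from 100 μM maximum, in duplicate, for 24 h. MTT was added for 4 h, then SDS/HCl overnight at 37 °C, with OD read at 550 nm (ref 630 nm). Growth inhibition was computed against cell and medium controls, and IC50 came from curve fitting (mean ± SD).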

[2] = tested on: L5178Y; test: Cytotoxicity against multi-drug resistant mouse L5178Y cells transfected with ABCB1 gene assessed as inhibition of cell growth incubated for 24 hrs by MTT assay; type: functional, cell-based; in short: as §1
[3] = tested on: L5178Y; test: (§2) Modulation of P-glycoprotein mediated Rhodamine-123 efflux in multi-drug resistant mouse L5178Y cells tranfected with ABCB1 gene assessed as fluorescence activity ratio at 2 uM preincubated for 10 mins followed by rhodamine-123 addition and measured after 20 mins by flow cytometric analysis (reference value: 1.01); type: cell-based; details: filed as modulator, time 30.0 min
In short: (§3)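 Cells were held in serum-free McCoy's 5A with compound at 2.0 or 20 μM, verapamil 20 μM as positive control and DMSO 2% as solvent control, for 10 min at room temperature. R123 was then added (5.2 μM final) for 20 min at 37 °C, followed by two washes into PBS and flow cytometry (FL-1 mean fluorescence). FAR = (MDR treated/untreated FL-1) divided by (PAR treated/untreated FL-1).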

[4] = tested on: L5178Y; test: Synergistic cytotoxicity against multi-drug resistant mouse L5178Y cells transfected with ABCB1 gene assessed as combination index measured after 48 hrs in the presence of doxorubicin by MTT assay; type: functional
In short: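 This was a fixed-ratio checkerboard in L5178Y-MDR cells, with doxorubicin diluted from 14.7 to 0.1 μM against serial dilutions of the modulator. Cells were seeded at 2×10^5/mL, incubated 48 h, and read by MTT. Each curve was fitted linearly to the Chou–Talalay median-effect equation, keeping only fits with r > 0.90. CI at 50% inhibition is given as the mean ± SD of three CI values from different drug ratios.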

[5] = tested on: L5178Y; test: as §2, with “ratio by measuring fold change” for “ratio”, “at 20” for “at 2”, “analysis relative to verapamil” for “analysis (reference value: 1.01)”; type: cell-based; details: filed as modulator, time 30.0 min; in short: as §3
[6] = tested on: L5178Y; test: as §2, with “ratio by measuring fold change” for “ratio”, “relative to verapamil” for “(reference value: 1.01)”; type: cell-based; details: filed as modulator, time 30.0 min; in short: as §3

Compound	IC50 [1] [µM]	IC50 [2] [µM]	Ratio [3]	CI [4]	fold change (FC) [5]	fold change (FC) [6]
Oc1ccc([C@@H]2C/C(=N\Nc3ccccc3)c3c(O)cc(O)cc3O2)cc1	≥ 11.3	≥ 11.3	1.16	–	–	–
O=C(N/N=C1\C[C@@H](c2ccc(O)cc2)Oc2cc(O)cc(O)c21)c1ccco1 (stereo in doubt)	≥ 11.3	≥ 11.3	0.86	–	–	–
COc1cc(O)c2c(c1)O[C@H](c1ccc(O)cc1)C/C2=N\NC(=O)c1cccs1	9.4	12	1.39	–	–	–
COc1cc(O)c2c(c1)O[C@H](c1ccc(OCC(O)CSc3ccccc3)cc1)CC2=O (stereo partly drawn)	≥ 11.3	≥ 11.3	0.92	–	–	–
O=C1C[C@@H](c2ccc(O)cc2)Oc2cc(O)cc(O)c21 [NARINGENIN]	≥ 11.3	≥ 11.3	0.72	–	–	–
COc1cc(O)c2c(c1)O[C@H](c1ccc(O)cc1)C/C2=N\NC(=O)c1ccc(C(F)(F)F)cc1	≥ 11.3	≥ 11.3	0.83	–	–	–
COc1cc(O)c2c(c1)O[C@H](c1ccc(O)cc1)C/C2=N\Nc1ccccc1	≥ 11.3	≥ 11.3	1.16	–	–	–
COc1ccc([C@@H]2C/C(=N\Nc3ccccc3)c3c(O)cc(OC)cc3O2)cc1	≥ 11.3	≥ 11.3	1.8	–	–	–
O=C(Cc1c[nH]c2ccccc12)N/N=C1\C[C@@H](c2ccc(O)cc2)Oc2cc(O)cc(O)c21	≥ 11.3	≥ 11.3	1	–	–	–
O=C(N/N=C1\C[C@@H](c2ccc(O)cc2)Oc2cc(O)cc(O)c21)c1cccs1 (stereo in doubt)	≥ 11.3	≥ 11.3	0.92	–	–	–
COC(=O)C1CCN(CC(O)COc2ccc([C@@H]3CC(=O)c4c(O)cc(OC)cc4O3)cc2)CC1 (stereo partly drawn)	≥ 11.3	≥ 11.3	8.01	–	–	–
COc1ccc([C@@H]2CC(=O)c3c(O)cc(OC)cc3O2)cc1	≥ 11.3	≥ 11.3	1.03	–	–	–
COc1cc(O)c2c(c1)O[C@H](c1ccc(OCC(O)Cc3c[nH]c4ccccc34)cc1)CC2=O (stereo partly drawn)	≥ 11.3	≥ 11.3	0.86	–	–	–
COc1ccc([C@@H]2C/C(=N\NC(=O)Cc3c[nH]c4ccccc34)c3c(O)cc(OC)cc3O2)cc1	8.6	7.5	2.47	–	–	–
COc1cc(O)c2c(c1)O[C@H](c1ccc(O)cc1)CC2=O [SAKURANETIN]	≥ 11.3	≥ 11.3	1.06	–	–	–
COc1cccc(/C=N/N=C2\C[C@@H](c3ccc(O)cc3)Oc3cc(OC)cc(O)c32)c1	≥ 11.3	≥ 11.3	0.78	–	–	–
COc1cc(O)c2c(c1)O[C@H](c1ccc(O)cc1)C/C2=N\NC(=O)c1ccc(N)cc1	≥ 11.3	≥ 11.3	0.96	–	–	–
CN(C)C(=S)N/N=C1\C[C@@H](c2ccc(O)cc2)Oc2cc(O)cc(O)c21	≥ 11.3	≥ 11.3	2.17	–	–	–
COc1cc(O)c2c(c1)O[C@H](c1ccc(O)cc1)C/C2=N\N	≥ 11.3	≥ 11.3	1.26	–	–	–
Oc1ccc([C@@H]2C/C(=N\Nc3cnccn3)c3c(O)cc(O)cc3O2)cc1	≥ 11.3	≥ 11.3	1.65	–	–	–

Compound	IC50 [1] [µM]	IC50 [2] [µM]	Ratio [3]	CI [4]	fold change (FC) [5]	fold change (FC) [6]
COc1cc(O)c2c(c1)O[C@H](c1ccc(O)cc1)C/C2=N\NC(=O)Cc1c[nH]c2ccccc12	≥ 11.3	≥ 11.3	1.12	–	–	–
COc1ccc([C@@H]2C/C(=N\N)c3c(O)cc(OC)cc3O2)cc1	≥ 11.3	≥ 11.3	0.85	–	–	–
COc1ccc([C@@H]2C/C(=N\Nc3ccc(Br)cn3)c3c(O)cc(OC)cc3O2)cc1	8	10.7	10.7	–	–	–
N/N=C1\C[C@@H](c2ccc(O)cc2)Oc2cc(O)cc(O)c21	≥ 11.3	≥ 11.3	0.72	–	–	–
Oc1ccc([C@@H]2C/C(=N\Nc3ccc(Br)cn3)c3c(O)cc(O)cc3O2)cc1	≥ 11.3	≥ 11.3	1.08	–	–	–
COc1ccc([C@@H]2C/C(=N\NC(=O)OCc3ccccc3)c3c(O)cc(OC)cc3O2)cc1	> 100	7.2	0.94	0.445	–	–
COc1cc(O)c2c(c1)O[C@H](c1ccc(O)cc1)C/C2=N\NC(=O)OCc1ccccc1	≥ 11.3	≥ 11.3	4.14	0.638	7	–
COc1cc(O)c2c(c1)O[C@H](c1ccc(OCC(O)CCl)cc1)CC2=O (stereo partly drawn)	≥ 11.3	≥ 11.3	1.33	–	–	–
COc1ccc([C@@H]2C/C(=N\NC(=O)c3ccco3)c3c(O)cc(OC)cc3O2)cc1	2.7	3.4	2.24	–	–	–
COc1ccc([C@@H]2C/C(=N\NC(=O)c3ccc(N)cc3)c3c(O)cc(OC)cc3O2)cc1	3.9	1.3	1.32	–	–	–
COc1cc(O)c2c(c1)O[C@H](c1ccc(O)cc1)C/C2=N\NC(=O)c1ccco1	≥ 11.3	≥ 11.3	1.28	–	–	–
COc1cc(O)c2c(c1)O[C@H](c1ccc(OCC3CO3)cc1)CC2=O (stereo partly drawn)	≥ 11.3	≥ 11.3	1.17	–	–	–
Cn1cccc1/C=N/N=C1\C[C@@H](c2ccc(O)cc2)Oc2cc(O)cc(O)c21	≥ 11.3	≥ 11.3	0.64	–	–	–
Oc1ccc([C@@H]2C/C(=N\N=C\c3c[nH]c4ccccc34)c3c(O)cc(O)cc3O2)cc1	≥ 11.3	≥ 11.3	0.95	–	–	–
O=C(N/N=C1\C[C@@H](c2ccc(O)cc2)Oc2cc(O)cc(O)c21)OCc1ccccc1	≥ 11.3	≥ 11.3	0.76	–	–	–
COc1cc(O)c2c(c1)O[C@H](c1ccc(OCC(O)CN3CCCCC3)cc1)CC2=O (stereo partly drawn)	9.3	17.4	3.08	–	–	–
COc1cc(O)c2c(c1)O[C@H](c1ccc(O)cc1)C/C2=N\Nc1ccc(Br)cn1	4.3	12.7	2.1	–	–	–
COc1cc(O)c2c(c1)O[C@H](c1ccc(OCC(O)CNC3CCN(Cc4ccccc4)CC3)cc1)CC2=O (stereo partly drawn)	≥ 11.3	≥ 11.3	18.7	0.108	6	2
CCN(CC)CC(O)COc1ccc([C@@H]2CC(=O)c3c(O)cc(OC)cc3O2)cc1 (stereo partly drawn)	≥ 11.3	≥ 11.3	4.06	–	–	–
